Test results reported in publication PMC6025808 (Journal of fluorescence, 2017).
Where a chain is given by its changes, count along the chain named. Where two headings read alike, the source gives them in different places.

Key:
GK-WT = assay: Change of tryptophan fluorescence yield of GK-WT on adding glucose or glycerol; type: binding, human
[1] = biological target: T1, GK-WT (recombinant wild type human β-cell glucokinase) (Homo sapiens, UniProt P35557); assay: D-glucose binding to GK-WT by tryptophan fluorescence titration
T1 sequence (P35557 1-465): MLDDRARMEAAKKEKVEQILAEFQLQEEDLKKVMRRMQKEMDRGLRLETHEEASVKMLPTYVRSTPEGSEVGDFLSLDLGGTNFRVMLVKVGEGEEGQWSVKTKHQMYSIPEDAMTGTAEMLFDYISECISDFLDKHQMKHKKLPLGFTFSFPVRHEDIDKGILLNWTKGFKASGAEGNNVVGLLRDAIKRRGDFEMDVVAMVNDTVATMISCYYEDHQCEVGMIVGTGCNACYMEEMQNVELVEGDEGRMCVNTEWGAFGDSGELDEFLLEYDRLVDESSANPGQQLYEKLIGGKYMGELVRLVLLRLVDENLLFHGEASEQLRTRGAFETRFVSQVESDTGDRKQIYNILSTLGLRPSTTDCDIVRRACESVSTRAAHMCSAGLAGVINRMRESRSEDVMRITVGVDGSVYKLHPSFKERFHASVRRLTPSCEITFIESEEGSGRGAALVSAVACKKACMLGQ
Method in brief: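 Recombinant human wild-type β-cell glucokinase was titrated with D-glucose in K-phosphate buffer, pH 7.2, with or without cosolvent, and read by Trp fluorescence at 20 °C (excitation 295 nm, emission 300–500 nm). Fluorescence was fitted to F = F0 + (Fsat − F0)[glucose]/([glucose] + Kd) to give Kd and F/F0, the intensity at glucose saturation over the intensity without glucose.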

GK-W167 (W99R/W257F) = biological target: T2, GK-W167 (W99R/W257F) (Homo sapiens, UniProt P35557, W257F/W99R); assay: Change of tryptophan fluorescence yield of GK-W167 on adding glucose or glycerol; type: binding
T2 sequence (P35557 1-465 W99R/W257F): T1 sequence (P35557 1-465) with W99R, W257F
Method in brief: (§1)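 Recombinant human β-cell glucokinase single-Trp variant, made as a GST fusion in E. coli, cleaved with factor Xa, and repurified. Buffer was 20 mM K phosphate, 50 mM KCl, 1 mM EDTA, 1 mM DTT, pH 7.2, with or without 100 mM D-glucose or 95% glycerol (v/v). Excitation 295 nm, emission 300–500 nm, 20 °C. Quantum yield was measured against NATA (φ 0.14) in water at A < 0.05, with refractive-index correction. The ratio is with/without additive.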

[2] = biological target: T3, GK-W65 (W99R/W167F/W257F/T65W) (Homo sapiens, UniProt P35557, T65W/W167F/W257F/W99R); assay: Change of tryptophan fluorescence yield of GK-W65 on adding glucose or glycerol; type: binding; settings: GK-W65, 95% glycerol/buffer (v/v)
T3 sequence (P35557 1-465 T65W/W99R/W167F/W257F): T1 sequence (P35557 1-465) with T65W, W99R, W167F, W257F
Method in brief: as §1

GK-W99 (W167F/W257F) = biological target: T4, GK-W99 (W167F/W257F) (Homo sapiens, UniProt P35557, W167F/W257F); assay: Change of tryptophan fluorescence yield of GK-W99 on adding glucose or glycerol; type: binding; settings: GK-W99, 95% glycerol/buffer (v/v)
T4 sequence (P35557 1-465 W167F/W257F): T1 sequence (P35557 1-465) with W167F, W257F
Method in brief: as §1

GK-W257 (W99R/W167F) = biological target: T5, GK-W257 (W99R/W167F) (Homo sapiens, UniProt P35557, W167F/W99R); assay: Change of tryptophan fluorescence yield of GK-W257 on adding glucose or glycerol; type: binding; settings: GK-W257, 95% glycerol/buffer (v/v)
T5 sequence (P35557 1-465 W99R/W167F): T1 sequence (P35557 1-465) with W99R, W167F
Method in brief: as §1

Row | SMILES | (Φf)/Φ0 observed, fluorescence quantum yield with/without (times) (GK-WT; 100 mM D-glucose in buffer, listed as Glucose) | (Φf)/Φ0 observed, fluorescence quantum yield with/without (times) (GK-WT; 100 mM D-glucose in buffer, listed as glucose) | F/F0 upon D-glucose binding ([1]; 1 M sucrose) | F/F0 upon D-glucose binding ([1]; 1 M trehalose) | F/F0 upon D-glucose binding ([1]; 2 M L-glucose) | F/F0 upon D-glucose binding ([1]; 20% glycerol) | Kd ([1]; D-glucose binding KD, 1 M sucrose) [µM] | Kd ([1]; D-glucose binding KD, 1 M trehalose) [µM] | Kd ([1]; D-glucose binding KD, 2 M L-glucose) [µM] | Kd ([1]; read-out: D-glucose binding KD, PO4 buffer pH 7.2, 20 °C) [µM] | (Φf)/Φ0 observed, fluorescence quantum yield with/without (times) (GK-W167 (W99R/W257F); GK-W167, 100 mM D-glucose in buffer, listed as Glucose) | (Φf)/Φ0 observed, fluorescence quantum yield with/without (times) (GK-W167 (W99R/W257F); GK-W167, 100 mM D-glucose in buffer, listed as glucose) | (Φf)/Φ0 observed, fluorescence quantum yield with/without (times) (GK-WT; 95% glycerol/buffer (v/v)) | (Φf)/Φ0 observed, fluorescence quantum yield with/without (times) [2] | (Φf)/Φ0 observed, fluorescence quantum yield with/without (times) (GK-W99 (W167F/W257F)) | (Φf)/Φ0 observed, fluorescence quantum yield with/without (times) (GK-W99 (W167F/W257F); listed as Glycerol) | (Φf)/Φ0 observed, fluorescence quantum yield with/without (times) (GK-W167 (W99R/W257F); GK-W167, 95% glycerol/buffer (v/v)) | (Φf)/Φ0 observed, fluorescence quantum yield with/without (times) (GK-W257 (W99R/W167F))
1 | OC[C@H]1OC(O)[C@H](O)[C@@H](O)[C@@H]1O (stereo partly drawn) [D-glucose] | 2.0 | ~2 | 1.74 | 1.71 | 1.63 | 1.74 | 3570 | 1750 | 1120 | 7390 | 1.8 | about 1.8 | – | – | – | – | – | –
2 | OCC(O)CO [glycerol] | – | – | – | – | – | – | – | – | – | – | – | – | 2.6 | 1.1 | over 4.6 | 4.6 | ~2.3 | 1.3
